Results collected from several papers.
Compare with care: the assays were run in different laboratories.
Target: Tyrosine-protein kinase receptor Tie-1 (TIE1, Homo sapiens, UniProt P35590)

| Compound | assay | setting | remaining binding |
| --- | --- | --- | --- |
| C[C@H](NC(=O)c1cnc2n1[C@](C)(Cc1ccc(C#N)cc1)C(=O)N2c1cc(Cl)c(F)c(Cl)c1)C(=O)NC1(c2ccccn2)CC1 | cell-free assay, competition with immobilised ligand | 1 µM | 100% |
| CN(C)c1nccc(-c2cnc3ncccn23)n1 | binding | 1 µM | 83% |
| O=C(NCCCN1CCOCC1)c1ccc(Nc2ncc(Cl)c(-c3ccc(Cl)s3)n2)cc1 | binding, competition with immobilised ligand | 1 µM | 44% |
| CNCc1ccccc1-c1csc([C@H](C)Nc2nc(C)nc3cc(OC)c(OC)cc23)c1 | cell-free assay, competition with immobilised ligand | 1 µM | 100% |
| F[C@@H]1CCN(c2nccc(-c3cnn4ncccc34)n2)C1 | binding | 1 µM | 100% |
| Cc1cc(-n2nc(Cc3cc(F)cc(C(F)(F)F)c3)nc2C)ccc1C(N)=O | cell-free assay, competition with immobilised ligand | 1 µM | 100% |
| CNC(=O)[C@@H]1CC[C@@H](n2c(-c3ccc4cnccc4c3)nc3ccc(C(=O)NCc4cccc(C(N)=O)c4)cc32)C1 | binding, competition with immobilised ligand | 1 µM | 85% |
| C=CC(=O)N1CCC(C(=O)NCC(=O)N2CCN(c3nc(-c4cnc(N)nc4C(F)F)nc(N4CCOCC4)n3)CC2)CC1 | binding, competition with immobilised ligand | 1 µM | 100% |
| COc1cnc(Nc2cccc(S(N)(=O)=O)c2)nc1N1CCN(c2ccccc2)CC1 | binding, competition with immobilised ligand | 1 µM | 99% |
| COc1ccnn2ncc(-c3ccnc(N(C)C)n3)c12 | binding | 1 µM | 81% |
| CNC(=O)c1ccc(Nc2ncc(C(F)(F)F)c(NCc3nccnc3N(C)S(C)(=O)=O)n2)cc1 | cell-free assay, competition with immobilised ligand | 0.1 µM | 47% |
| CN(CCCC(F)(F)F)c1nccc(-c2cnn3ncccc23)n1 | binding | 1 µM | 100% |
| CS(=O)(=O)N1CCCC(NC(=O)[C@H](CCC2CCCCC2)NC(=O)c2ccc(CNC(=O)c3cnc4ccccn34)cc2)C1 (stereo partly shown) | cell-free assay, competition with immobilised ligand | 0.1 µM | 100% |
| O=C(NCCCN1CCOCC1)c1ccc(Nc2nccc(-c3cc4ccccc4s3)n2)cc1 | binding, competition with immobilised ligand | 1 µM | 48% |
| CCCCN(CCCC)C(=O)CN1C[C@@H](c2cc(OC)c3c(c2)OCO3)[C@H](C(=O)O)[C@H]1CC(C)(C)CCC | cell-free assay, competition with immobilised ligand | 1 µM | 94.7% |
| N[C@@H]1CCN(c2nccc(-c3cnn4ncccc34)n2)C1 | binding | 1 µM | 100% |
| CCN1CCN(Cc2ccc(C(=O)Nc3ccc(C)c(Oc4ccc5c(c4)CC(=O)N5)c3)cc2C(F)(F)F)CC1 | binding, competition with immobilised ligand | 1 µM | 79% |
| Nc1ncc2c(n1)-c1c([nH]c3ccc(C#CC4CC4)cc13)CCCC2 | binding, competition with immobilised ligand | 1 µM | 96% |
| O=C(Nc1c[nH]nc1C(=O)NC1CCNCC1)c1cc(F)cc(F)c1 | binding, competition with immobilised ligand | 1 µM | 100% |
| C[C@@H]1CCN(c2nccc(-c3cnn4ncccc34)n2)C1 | binding | 1 µM | 100% |
| O=C(O)[C@@H]1[C@@H](Cn2nnc3ccccc3c2=O)CC[C@H]1C(=O)c1ccc(OCCC2CCOCC2)cc1 | cell-free assay, competition with immobilised ligand | 1 µM | 100% |
| O=C(c1ccc(Nc2ncc(Cl)c(-c3cc4ccccc4s3)n2)cc1)N1CCC(N2CCCC2)CC1 | binding, competition with immobilised ligand | 1 µM | 4.8% |
